{
  "source": "ChEMBL document CHEMBL4602727",
  "about": "“Lead Optimization of Second-Generation Acridones as Broad-Spectrum Antimalarials” (J Med Chem, 2020)",
  "assay_type_in_all_cases": "ADME, organism-based",
  "key": {"[1]": {"test": "AUC (0 to last) in ICR mouse liver at 80 mg/kg, po administered as single dose", "design": "dose 80 mg/kg, time 0 - last, route oral"}, "[2]": {"test": "Ratio of AUC (0 to infinity) in ICR mouse liver to plasma at 80 mg/kg, po administered as single dose", "details": "liver and plasma, read-out: Ratio AUC"}, "[3]": {"test": "Apparent volume of distribution in ICR mouse plasma at 80 mg/kg, po administered as single dose", "details": "read-out: Vz/F", "how_it_was_run": "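Male ICR mice, 7 weeks old, 23–28 g, received a single intragastric 80 mg/kg dose in DD water (100 μL/20 g). […] Cmax and Tmax came from the concentration–time curves; t1/2 = ln2/kel; AUC by linear trapezoidal rule extrapolated to infinity; MRT = AUMC/AUC.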"}, "[4]": {"test": "AUC (0 to infinity) in ICR mouse liver at 80 mg/kg, po administered as single dose", "design": "dose 80 mg/kg, route oral, time infinity"}},
  "data": [
    {"smiles": "O=c1c2ccc(OCc3cccc(C(F)(F)F)c3)cc2[nH]c2cc(F)cc(F)c12", "values": [
      {"measurement": "AUC(0-t)", "setting": "[1]", "result": 11500, "unit": "ng·h/mL"}
    ]},
    {"smiles": "O=c1c2ccc(Oc3ccc(OC(F)(F)F)cc3)cc2[nH]c2cc(Cl)cc(F)c12", "values": [
      {"measurement": "Kp", "setting": "[2]", "result": 112}
    ]},
    {"smiles": "O=c1c2ccc(OCc3ccc(OC(F)(F)F)cc3)cc2[nH]c2cc(F)cc(F)c12", "values": [
      {"measurement": "AUC(0-t)", "setting": "[1]", "result": 20400, "unit": "ng·h/mL"}
    ]},
    {"smiles": "O=c1c2cc(OCc3ccc(OC(F)(F)F)cc3)ccc2[nH]c2cc(F)cc(F)c12", "values": [
      {"measurement": "Vd/F", "setting": "[3]", "result": 290, "unit": "L/kg"}
    ]},
    {"smiles": "O=c1c2ccc(OCc3cccc(OC(F)(F)F)c3)cc2[nH]c2cc(F)cc(F)c12", "values": [
      {"measurement": "AUC(0-inf)", "setting": "[4]", "result": 19300, "unit": "ng·h/mL"}
    ]}
  ]
}
